Experimental data taken from publication PMC6447045 (Nature chemical biology, 2019).

Assays:
[1] = test system: HIF-2 target genes in 786-O cells; test: qPCR of endogenous HIF-2 target genes in 786-O cells; type: cell-based; conditions: 24 hours, PT2385 0.01-10 μM, T1001, M1001, M1002 10 μM
How it was run: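 786-O cells were grown in RPMI1640 with 10% FBS in 6-well plates at 37 °C, 5% CO2. Compound was given at various concentrations with 0.1% DMSO, and DMSO alone served as control. After 24 h, RNA was isolated and converted to cDNA. SYBR Green real-time PCR was normalized to ACTB. Values are mean ± s.d., n=3 independent cultures.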

[2] = test system: HIF-2 and HIF-1 target genes in Hep3B cells; test: qPCR of HIF target genes in Hep3B cells under hypoxia; type: cell-based; conditions: hypoxia (1% O2), 10 μM, 8 h
[3] = biological target: HIF-1α-ARNT heterodimer (Mus musculus, UniProt Q61221); test: TR-FRET-based in vitro binding assay, HIF-1α-ARNT; type: biochemical
[4] = test system: HIF-2 (EPO and NDRG1) and HIF-1 (PGK1) target genes in Hep3B cells; test: qPCR in Hep3B cells, PHD inhibitors and HIF-2α agonist co-treatment; type: cell-based; conditions: 10 μM PHD inhibitor alone
How it was run: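 Hep3B cells were grown in DMEM with 10% FBS in 6-well plates. They were pretreated with 10 μM molidustat or roxadustat for 8 h, then 5 μM agonist was added (final DMSO 0.1%). After a further 24 h, RNA was isolated and reverse-transcribed. Target mRNAs were quantified by SYBR Green real-time PCR and normalized to ACTB in the same sample.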

| SMILES | effect on expression of endogenous HIF-2 target genes [1] | effect on expression of HIF-2 specific and HIF-1 specific genes [2] | effect on HIF-1α-ARNT subunit interactions [3] | effect on HIF-1 selective target gene (PGK1) [4] | increase of expression of HIF-2 target genes (EPO and NDRG1) [4] |
| --- | --- | --- | --- | --- | --- |
| CS(=O)(=O)c1ccc(Oc2cc(F)cc(C#N)c2)c2c1[C@H](O)C(F)(F)C2 [PT2385, (S)-3-((2,2-Difluoro-1-hydroxy-7-(methylsulfonyl)-2,3-dihydro-1 H-inden-4-yl)oxy)-5-fluorobenzonitrile] | dose-dependent inhibitory activity | decreased the expression of HIF-2 specific genes (VEGF, EPO and NDRG1) but not the HIF-1 specific gene (PGK1) | no PT2385 effect |  |  |
| O=c1c(-n2ccnn2)c[nH]n1-c1cc(N2CCOCC2)ncn1 [molidustat] |  |  |  | relatively small effects | 3–5 fold |
| Cc1nc(C(=O)NCC(=O)O)c(O)c2ccc(Oc3ccccc3)cc12 [roxadustat] |  |  |  | relatively small effects | 3–5 fold |
